# NadD block: inhibitors of S. aureus NadD, primary screen, biochemical, colorimetric, uHTS | purified NadD enzyme, colorimetric absorbance read-out | inhibition, % at 20 µM | 0.78% of 360,000 active | AID 602399, 2012; in the data active = inhibition above about 26%
# ARFGAP1 inh: inhibitors of rat ARFGAP1 GAP activity, primary screen, biochemical, fluorescence polarization, GDP tracer; Arfgap1-stimulated ARF1 GTP hydrolysis, GDP FP detection; inhibition, % at 16.5 µM; 0.26% of 360,000 active; AID 651572, 2012;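 active = inhibition above a per-plate limit, mean inhibition of low control wells plus 3 SD, cut at about 25% in these data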;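 note: 0% = DMSO wells with enzyme and 100% = wells lacking Arfgap1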
# Target sequence (Q62848 1-136 limits assumed): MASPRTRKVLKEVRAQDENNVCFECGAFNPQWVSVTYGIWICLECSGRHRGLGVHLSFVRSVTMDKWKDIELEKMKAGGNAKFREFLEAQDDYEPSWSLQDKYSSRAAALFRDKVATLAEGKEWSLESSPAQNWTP
#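 Material: rat Arfgap1 GAP domain (His6, aa 1-136), purified enzyme. Also added: human ARF1(Δ1-17)-GTP substrate. Compound dosing: 16.5 µM single point, 1.26% DMSO. Timing: enzyme reaction 120 min at 25 °C after 20 min preincubation. Signal: GDP detection by fluorescence polarization. Read-out basis: percent inhibition of GAP-stimulated GDP formation, scaled between DMSO and no-Arfgap1 medians.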
# rCAG RNA binder: binders of r(CAG) RNA repeats, primary screen, biochemical, fluorescence; r(CAG) RNA repeat, TO-PRO-1 dye displacement fluorescence; inhibition, % at 3 µM; 1.3% of 370,000 active; AID 651821, 2012;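 active = inhibition above the plate cutoff, the mean of all test compounds on that plate plus 3 SD, cut at about 35% in these data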;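 note: 0% = DMSO alone and 100% = 100 µM mitoxantrone as full dye displacement; higher means more dye released from RNA so lower well fluorescence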
# ASAP1 inh: inhibitors of human ASAP1 ArfGAP activity, primary screen, biochemical, fluorescence polarization. ASAP1-stimulated ARF1 GTP hydrolysis, GDP FP detection. Arf-GAP with SH3 domain, ANK repeat and PH domain-containing protein 1 (Homo sapiens), …. AID 624377, 2012. 0.19% of 360,000 active. inhibition, % at 16.5 µM; in the data active = inhibition above about 25%;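 note: 0% = vehicle with enzyme and substrate and 100% = no enzyme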
# Target sequence (Q9ULH1 325-724 limits assumed): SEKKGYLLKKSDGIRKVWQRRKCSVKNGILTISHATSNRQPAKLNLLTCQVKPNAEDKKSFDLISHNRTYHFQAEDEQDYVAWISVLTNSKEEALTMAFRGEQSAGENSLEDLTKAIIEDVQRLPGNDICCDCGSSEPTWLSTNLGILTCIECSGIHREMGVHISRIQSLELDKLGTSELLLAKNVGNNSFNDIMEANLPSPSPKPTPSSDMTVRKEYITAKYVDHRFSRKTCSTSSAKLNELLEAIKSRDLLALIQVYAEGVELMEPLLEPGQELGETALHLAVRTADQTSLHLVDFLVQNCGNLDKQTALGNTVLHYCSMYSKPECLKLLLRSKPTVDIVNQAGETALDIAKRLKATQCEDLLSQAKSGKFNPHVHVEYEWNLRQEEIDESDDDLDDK
# rCAG binder conf: small molecules binding CAG repeat RNA – biochemical, fluorescence, confirmation. shares compounds with rCAG RNA binder. r(CAG) RNA repeat, TO-PRO-1 dye displacement fluorescence. inhibition, % at 3 µM. 70% of 4,300 active;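 active = inhibition above a per-plate cutoff, the mean inhibition of sample wells plus 3 SD, cut at about 35% in these data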;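 note: loss of TO-PRO-1 fluorescence as compound displaces dye from 1x1 AA loop RNA; 0% = DMSO only wells and 100% = 100 µM mitoxantrone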
# DNA CAG counter: displacement of TO-PRO-1 from CAG DNA duplex, counter-screen for rCAG RNA repeat binder project, biochemical, fluorescence, TO-PRO-1 dye, d(CAG) DNA oligo | AID 652068, 2013 | 94% of 4,300 active | d(CAG) DNA oligo TO-PRO-1 dye displacement | shares compounds with rCAG RNA binder | inhibition, % at 3 µM;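 active = inhibition above its plate's cutoff, the mean test-well inhibition plus 3 SD, cut at about 4.8% in these data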;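 note: 0% = DNA dye mix with DMSO and 100% = 100 µM mitoxantrone; hits displace the dye from DNA and so lower well fluorescence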
# DNA CAG DR: inhibitors of DNA CAG/GTC TO-PRO-1 complex, dose response, counter-screen for rCAG RNA repeat binder project, biochemical, fluorescence, TO-PRO-1 dye; shares compounds with rCAG RNA binder; DNA CAG/GTC duplex TO-PRO-1 dye displacement fluorescence; IC50, µM; 20% of 250 active; in the data active = IC50 below about 10 µM
# * hit, by the source's call; i = inactive; x = no result given. The list is not random: actives were taken first. Their share in the collection is about 2.2%.
SMILES,NadD block,ARFGAP1 inh,rCAG RNA binder,ASAP1 inh,rCAG binder conf,DNA CAG counter,others
FC(F)(F)C1=Nc2cccc3cccc(c23)N1,72*,8,94*,-1,47*,38*,
COC(=O)c1ccc(N2NC(=O)/C(=C/c3cc(OC)c(OC)c(OC)c3)C2=O)cc1,6,3,65*,6,61*,20*,
O=C(Nc1ccc(S(=O)(=O)Nc2nccs2)cc1)C1CC(=O)N(c2ccccc2)C1 (stereo not drawn),6,x,x,x,x,x,
S=c1[nH]nc(-c2cc(-c3ccccc3)n[nH]2)n1/N=C/c1cccc2ccccc12,x,x,79*,x,78*,40*,
O=C1NN(c2ccccc2)C(=O)/C1=C\c1cccc(OC(=O)c2cccs2)c1,13,-3,37*,-6,68*,28*,
COc1ccc(OC)c(CN2C(=O)CCCCC2(C)c2nnnn2C2CCCC2)c1 (stereo not drawn),x,x,2,x,x,x,
Cc1ccc(Cc2nnc(SCC(=O)Nc3ccccc3Cl)[nH]c2=O)cc1,2,-9,16,10,x,x,
CCCCC[C@@H]1C=C(C(=O)O)[C@H](c2ccc(Br)cc2)N1S(=O)(=O)c1ccc(C)cc1,10,-13,80*,-2,69*,31*,
CC(=O)Nc1cccc(/C(C)=N/NS(=O)(=O)c2ccc(C)cc2)c1,-1,15,0,2,x,x,
CC(=O)Nc1cccc(NC(=O)Cc2cccs2)c1,5,-6,14,6,x,x,
COc1ccccc1/C=c1\sc2nc(-c3ccccc3OC)nn2c1=O,13,6,28,6,x,x,
CCNC(=O)N1CCN(c2ccc(N3CCN(Cc4ccccc4)[C@@H](C)C3)c(C)c2)[C@H](C)C1,x,-1,0,8,x,x,
CCCCCNC(=O)c1ccc2c(=O)[nH]c3c(C(=O)NCC4CCCO4)sc(=S)n3c2c1 (stereo not drawn),25,0,59*,7,86*,62*,
COc1ccccc1/C=C1\SC(=S)N(NS(=O)(=O)c2ccc(C)cc2)C1=O,5,-9,78*,5,69*,33*,
COc1ccccc1-n1c(SCC(=O)Nc2ccccc2C)nc(O)cc1=O,3,-11,40*,-19,7,5.9*,
O=Nc1c(-c2c(O)[nH]c3cc(Br)ccc23)[nH]c2ccccc12,19,-2,59*,-6,54*,36*,
CCc1nnc(NS(=O)(=O)c2ccc(NC(=O)c3cc(Cl)ccc3OC)cc2)s1,3,8,75*,6,71*,33*,DNA CAG DR=i
O=C(O)c1ccc(-n2cccc2/C=C2/NC(=O)N(c3ccccc3)C2=O)cc1,-6,0,33,-7,x,x,
NS(=O)(=O)c1ccc(N/N=C/c2ccc(O)c(O)c2O)c([N+](=O)[O-])c1,9,10,55*,1,76*,38*,
C/C(C=NNC(=O)CSc1nc2ccccc2n1C)=C\c1ccccc1,x,x,3,x,x,x,
CCCc1nc2ccccc2c(C(=O)OCC(=O)NC2CC2)c1CC,-8,12,-1,-5,x,x,
CC(COc1ccc(CC#N)cc1)CN1CCC(C(O)(c2ccccc2)c2ccccc2)CC1 (stereo not drawn),x,x,1,x,x,x,
CCOc1ccc(Cn2c(O)cc(=O)[nH]c2=O)cc1,6,0,47*,6,12,4,
Cc1ccc(S(=O)(=O)N(CC(=O)NCc2cccnc2)C2CCCCC2)cc1,-1,-3,-7,-11,x,x,
CCOC(=O)c1c(NS(C)(=O)=O)sc2c1CCC(C)C2 (stereo not drawn),1,12,48*,11,18,8.0*,
SMILES,NadD block,ARFGAP1 inh,rCAG RNA binder,ASAP1 inh,rCAG binder conf,DNA CAG counter,others
CC(C)C[C@H]1CN(CCCC[C@@H]2CNC(=O)C(=O)N2Cc2ccccc2)C(=O)C(=O)N1CCc1ccccc1,15,-2,-3,3,x,x,
FC(F)(F)c1ccccc1Cc1c(-c2ccco2)nc2ccc(Cl)cn12,13,-1,18,-12,x,x,
Cc1cc(C(=O)O)ccc1-n1c(C)cc(C=C2C(=O)c3ccccc3C2=O)c1C,5,-6,43*,9,41*,11*,
CCOc1ccc(-n2c(=S)sc3c(=O)[nH]c(SCC(=O)NCc4ccco4)nc32)cc1,10,3,47*,-1,41*,12*,
CCOC(=O)[C@]12CCCCC/C=C\1N(CCc1ccc(Cl)cc1)C(=O)[C@H]2CC(=O)NCC12CC3CC(CC(C3)C1)C2,x,x,8,x,x,x,
FC(F)(F)c1cccc(NC(=S)Nc2ccc(Cl)c(Cl)c2)c1,1,10,5,2,x,x,
COc1ccc(/C=C2\SC(=S)NC2=O)cc1OS(=O)(=O)c1ccc(NC(C)=O)cc1,1,2,88*,9,78*,35*,
CC(C)=CCc1c2c(c3occ(-c4ccc(O)c(O)c4)c(=O)c3c1O)C=CC(C)(C)O2,15,4,47*,11,43*,28*,
O=C1COc2ccccc2C(c2nc3ccccc3[nH]2)N1Cc1ccccc1 (stereo not drawn),4,-1,2,-1,x,x,
CC(C)(C)C1CCc2c(sc3nc(SCC(=O)O)nc(N)c23)C1 (stereo not drawn),5,2,36*,2,42*,10*,
Cc1c(C)n(Cc2ccc(-c3ccccc3C(=O)O)cc2)c2ccc(C(=O)N[C@@H](C)c3ccc([N+](=O)[O-])cc3)cc12,x,x,74*,x,74*,35*,
Cc1cc(CNC[C@H]2O[C@@H](n3cnc(C(N)=O)n3)[C@H](O)[C@@H]2O)c(C)n1-c1cccnc1,3,-1,4,8,x,x,
CC(C)(C)c1ccc(-c2c(C(=O)O)c(C(=O)O)c3n2CSC3)cc1,-1,-11,49*,-2,41*,8.4*,
CC(C)(C)c1ccc(-c2nnc(SCC(=O)Nc3ccc(Oc4ccccc4)cc3)n2Cc2ccco2)cc1,x,x,9,x,x,x,
O=C(O)c1ccc(-n2cccc2/C=C2/NC(=O)N(c3cccc(Cl)c3)C2=O)cc1,11,7,39*,-12,31,8.8*,
